# Measurements from ChEMBL document CHEMBL1125014, “Synthesis and structure-activity relationships of new 9-N-alkyl derivatives of 9(S)-erythromycylamine” (1990).
# Tests used:
# [1] = tested on: Mus musculus; experiment: ED50 value was measured by sc administration against streptococcus pneumoniae infection in mice (in vivo, in experiment 3); format: functional; settings: Mus musculus, sc; read-out: ED50
# [2] = tested on: Mus musculus; experiment: Plasma concentration in mice was determined by subcutaneous administration, 20 mg/kg at 20 min; format: functional, organism-based; set-up: dose 20 mg/kg
# In short: (§1)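 Mice given 20 mg/kg orally or subcutaneously; peripheral plasma sampled at 5, 20 and 40 min and at 1, 2 and 4 h after dosing. Microbiological assay used Micrococcus luteus seeded in Antibiotic Medium 1, with zone sizes converted by the compound's own standard curve. Each value is the average of five mice per time point.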
# [3] = organism: Rattus norvegicus; experiment: Fluid concentration in lung tissue was determined in rats at 4 h; format: functional
# In short: (§2)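 Rats dosed by gavage at 20 mg/kg; lung, liver, kidney, urine and serum sampled at 0.5, 1, 2, 4 and 6 h after dosing. Antibiotic measured by microbiological assay with Micrococcus luteus seeded in Antibiotic Medium 1. Zone sizes were read against the standard curve for the same compound. Each value is the average of three rats per time point.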
# [4] = organism: Rattus norvegicus; experiment: Fluid concentration in kidney tissue was determined in rats at 6 hr; format: functional
# In short: (§3)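 Rats were gavaged at 20 mg/kg and tissues sampled 0.5–6 h after dosing. Drug was assayed microbiologically with Micrococcus luteus seeded in Antibiotic Media 1. Zone sizes were read against each compound's own standard curve. Values are the mean of three rats per time point, in μg/g.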
# [5] = tested on: Streptococcus pyogenes; experiment: MIC value measured against streptococcus pyogenes C203; format: functional
# [6] = tested on: Mus musculus; experiment: Plasma concentration in mice was determined by subcutaneous administration, 20 mg/kg at 5 min; format: functional, organism-based; set-up: dose 20 mg/kg; in short: as §1
# [7] = tested on: Mus musculus; experiment: ED50 value was measured by sc administration against streptococcus pneumoniae infection in mice (in vivo, in experiment 1); format: functional
# In short: (§4)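 Infected mice were dosed orally or subcutaneously at 1 and 5 h postinfection, 0.25 mL of antibiotic solution in 10% aqueous ethanol per dose. Tartaric acid was added where needed for solubility. Several dose concentrations were tested to give the ED50.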
# [8] = organism: Rattus norvegicus; experiment: Fluid concentration in liver tissue was determined in rats at 1 h; format: functional; in short: as §2
# [9] = tested on: Mus musculus; experiment: ED50 value was measured by sc administration against streptococcus pyogenes infection in mice (in vivo, in experiment 1); format: functional; in short: as §4
# [10] = organism: Rattus norvegicus; experiment: Fluid concentration in lung tissue was determined in rats at 1 h; format: functional; in short: as §2
# [11] = tested on: Mus musculus; experiment: Plasma concentration in mice was determined by subcutaneous administration, 20 mg/kg at 1 hr; format: functional, organism-based; set-up: dose 20 mg/kg; in short: as §1
# [12] = organism: Rattus norvegicus; experiment: Fluid concentration in kidney tissue was determined in rats at 0.5 hr; format: functional; in short: as §3
# [13] = organism: Rattus norvegicus
# [14] = tested on: Mus musculus; experiment: ED50 value was measured by po administration against streptococcus pyogenes infection in mice (in vivo, in experiment 3); format: functional; settings: Mus musculus, po; read-out: ED50
# [15] = tested on: Streptococcus pyogenes; experiment: Effective dose against mice infected with streptococcus pyogenes after peroral administration (in vivo); format: functional; settings: in Mus musculus, po
# [16] = tested on: Enterococcus faecalis; experiment: MIC value was measured against streptococcus faecalis X66; format: functional
# In short: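 Susceptibility determined by standard agar-dilution method against a panel of bacterial strains.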
# [17] = organism: Rattus norvegicus; experiment: Fluid concentration in liver tissue was determined in rats at 0.5 h; format: functional; in short: as §3
# [18] = organism: Mus musculus
# [19] = organism: Rattus norvegicus; experiment: Fluid concentration in lung tissue was determined in rats at 0.5 h; format: functional; in short: as §2
# [20] = tested on: Rattus norvegicus; experiment: Plasma concentration in rats was determined by oral administration, 20 mg/kg at 40 min; format: functional, organism-based; set-up: dose 20 mg/kg
# In short: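 Peripheral plasma antibiotic levels in rats given 20 mg/kg orally or subcutaneously. Plasma was sampled at timed points after dosing. Levels were measured by microbiological agar assay with Micrococcus luteus seeded in Antibiotic Media 1, reading zone sizes, and were calculated from a standard curve for the appropriate compound. Each value is the average of three rats per time point, in μg/mL.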
# [21] = tested on: Mus musculus; experiment: Plasma concentration in mice was determined by subcutaneous administration, 20 mg/kg at 4 hr; format: functional, organism-based; set-up: dose 20 mg/kg; in short: as §1
# [22] = organism: Rattus norvegicus; experiment: Fluid concentration in urine was determined in rats at 6 hr; format: functional; in short: as §2
# [23] = tested on: Mus musculus; experiment: ED50 value was measured by sc administration against staphylococcus aureus infection in mice (in vivo, in experiment 1); format: functional; in short: as §4
# [24] = tested on: Mus musculus; experiment: Plasma concentration in mice was determined by subcutaneous administration, 20 mg/kg at 2 hr; format: functional, organism-based; set-up: dose 20 mg/kg; in short: as §1
# [25] = tested on: Staphylococcus aureus; experiment: MIC value measured against staphylococcus aureus X1; format: functional
# [26] = organism: Rattus norvegicus; experiment: Fluid concentration in lung tissue was determined in rats at 6 h; format: functional; in short: as §2
# [27] = organism: Rattus norvegicus; experiment: Fluid concentration in lung tissue was determined in rats at 2 h; format: functional; in short: as §2
# [28] = tested on: Haemophilus influenzae; experiment: MIC value was measured against haemophilus influenzae CL; format: functional
# [29] = organism: Rattus norvegicus; remark: listed apart in the source
# [30] = tested on: Mus musculus; experiment: ED50 value was measured by po administration against staphylococcus aureus infection in mice (in vivo, in experiment 1); format: functional; in short: as §4
# [31] = tested on: Mus musculus; experiment: ED50 value was measured by po administration against streptococcus pneumoniae infection in mice (in vivo, in experiment 3); format: functional; settings: Mus musculus, po; read-out: ED50
# [32] = organism: Rattus norvegicus; remark: listed apart in the source
# [33] = tested on: Staphylococcus aureus; experiment: Effective dose against mice infected with Staphylococcus aureus after peroral administration (in vivo); format: functional; settings: in Mus musculus, po
# [34] = tested on: Mus musculus; experiment: Plasma concentration in mice was determined by subcutaneous administration, 20 mg/kg at 40 min; format: functional, organism-based; set-up: dose 20 mg/kg; in short: as §1
# [35] = tested on: Streptococcus pneumoniae; experiment: Effective dose against mice infected with streptococcus pneumoniae after peroral administration (in vivo); format: functional; settings: in Mus musculus, po
# [36] = tested on: Streptococcus pneumoniae; experiment: MIC value measured against streptococcus pneumoniae Park1; format: functional
# [37] = tested on: Mus musculus; experiment: ED50 value was measured by sc administration against staphylococcus aureus infection in mice (in vivo, in experiment 3); format: functional; settings: Mus musculus, sc; read-out: ED50
# [38] = tested on: Mus musculus; experiment: ED50 value was measured by po administration against staphylococcus aureus infection in mice (in vivo, in experiment 3); format: functional; settings: Mus musculus, po; read-out: ED50
# [39] = tested on: Mus musculus; experiment: ED50 value was measured by po administration against streptococcus pyogenes infection in mice (in vivo, in experiment 1); format: functional; in short: as §4
# [40] = tested on: Mus musculus; experiment: ED50 value was measured by po administration against streptococcus pneumoniae infection in mice (in vivo, in experiment 1); format: functional; in short: as §4
# [41] = organism: Rattus norvegicus; experiment: Fluid concentration in kidney tissue was determined in rats at 1 hr; format: functional; in short: as §3
# [42] = tested on: Staphylococcus epidermidis; experiment: microbe, parasite or virus in culture; format: functional
structure (smiles),measurement,setting,value
CC[C@H]1OC(=O)[C@H](C)[C@@H](O[C@H]2C[C@@](C)(OC)[C@@H](O)[C@H](C)O2)[C@H](C)[C@@H](O[C@@H]2O[C@H](C)C[C@H](N(C)C)[C@H]2O)[C@](C)(O)C[C@@H](C)C(=O)[C@H](C)[C@@H](O)[C@]1(C)O [ERYTHROMYCIN],ED50,[1],3.5 mg/kg
same,Plasma concentration,[2],5.96 µg/mL
same,Activity,[3],0.03 µg/mL
same,Activity,[4],0 µg/mL
same,MIC,[5],0.015 µg/mL
same,Plasma concentration,[6],5.84 µg/mL
same,ED50,[7],2.7 mg/kg
same,Activity,[8],0.03 µg/mL
same,ED50,[9],2.5 mg/kg
same,Activity,[10],0.4 µg/mL
same,Plasma concentration,[11],4.26 µg/mL
same,Activity,[12],0.17 µg/mL
same,Plasma concentration,[13],0.11 µg/mL
same,ED50,[14],12 mg/kg
same,ED50,[15],21 mg/kg
same,MIC,[16],0.06 µg/mL
same,Activity,[17],0.15 µg/mL
same,Plasma concentration,[18],0.1 µg/mL
same,Activity,[19],1 µg/mL
same,Plasma concentration,[20],0.11 µg/mL
same,Plasma concentration,[21],0 µg/mL
same,Activity,[22],0.35 µg/mL
same,ED50,[23],1.6 mg/kg
same,Plasma concentration,[24],0.01 µg/mL
same,MIC,[25],0.12 µg/mL
same,Activity,[26],0.04 µg/mL
same,Activity,[27],0.04 µg/mL
same,MIC,[28],1 µg/mL
same,Plasma concentration,[29],0.48 µg/mL
same,ED50,[30],15 mg/kg
same,ED50,[31],> 100 mg/kg
same,Plasma concentration,[32],0.7 µg/mL
same,ED50,[33],41 mg/kg
same,Plasma concentration,[34],4.36 µg/mL
same,ED50,[35],44 mg/kg
same,MIC,[36],0.008 µg/mL
same,ED50,[37],4.1 mg/kg
same,ED50,[38],71 mg/kg
same,ED50,[39],18 mg/kg
same,ED50,[40],14 mg/kg
same,Activity,[41],0.15 µg/mL
same,MIC,[42],0.06 µg/mL
